Measured values: ChEMBL document CHEMBL1142852, “A series of 5-(5,6)-dihydrouracil substituted 8-hydroxy-[1,6]naphthyridine-7-carboxylic acid 4-fluorobenzylamide inhibitors of HIV-1 integrase and viral replication in cells” (Bioorg Med Chem Lett, 2005)

Columns and labels:
[1] = Human plasma albumin binding in pH 7.4 at RT; type: ADME, cell-free
In short: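 Binding to human plasma protein, mainly albumin, was measured by analytical HPLC with UV detection. The assay ran in pH 7.4 buffer at room temperature, and the result was reported as percent protein bound.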

[2] = test system: Human immunodeficiency virus; assay: Antiviral activity in presence of 10% FBS against HIV-1 replication in cells; type: functional, Human immunodeficiency virus 1; details: read-out: CIC95
[3] = biological target: Human immunodeficiency virus type 1 integrase (Human immunodeficiency virus 1, UniProt Q7ZJM1); assay: Inhibition of strand transfer for HIV-1 integrase
Chain of Human immunodeficiency virus type 1 integrase (Q7ZJM1 whole entry): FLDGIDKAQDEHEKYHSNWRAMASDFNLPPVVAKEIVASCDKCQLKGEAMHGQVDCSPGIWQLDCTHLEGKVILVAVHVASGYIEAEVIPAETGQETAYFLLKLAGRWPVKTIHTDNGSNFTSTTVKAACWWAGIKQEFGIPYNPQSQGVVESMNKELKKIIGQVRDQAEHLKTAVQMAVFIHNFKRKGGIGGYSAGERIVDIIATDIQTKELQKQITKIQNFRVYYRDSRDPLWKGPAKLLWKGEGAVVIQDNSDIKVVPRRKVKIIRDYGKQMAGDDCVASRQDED

[4] = test system: Human immunodeficiency virus; assay: Antiviral activity in presence of 50% NHS against HIV-1 replication in cells; type: functional, Human immunodeficiency virus 1; details: read-out: CIC95

| Structure (SMILES) | Activity [1] | IC95 ([2]; Human immunodeficiency virus 1) | IC50 [3] | IC95 ([4]; Human immunodeficiency virus 1) | IC95 [2] | IC95 [4] |
| --- | --- | --- | --- | --- | --- | --- |
| O=C(NCc1ccc(F)cc1)c1ncc2cccnc2c1O | 99.2% | 1250 nM | 32.8 nM | 5000 nM | – | – |
| O=C1CC(c2nc(C(=O)NCc3ccc(F)cc3)c(O)c3ncccc23)NC(=O)N1 (single isomer, unassigned; (-)) | – | – | 13.3 nM | – | 125 nM | 125 nM |
| CN1C(=O)CC(c2nc(C(=O)NCc3ccc(F)cc3)c(O)c3ncccc23)N(C)C1=O (racemic) | 94.3% | – | 8.7 nM | – | 18.6 nM | 60.7 nM |
| O=C1CC(c2nc(C(=O)NCc3ccc(F)cc3)c(O)c3ncccc23)NC(=O)N1 (racemic) | 92.1% | – | 10 nM | – | 53.7 nM | 55.7 nM |
| CN1C(=O)CC(c2nc(C(=O)NCc3ccc(F)cc3)c(O)c3ncccc23)N(C)C1=O (stereo in doubt; 14) | 97.8% | – | 27.5 nM | – | 250 nM | 1000 nM |
| O=C1CC(c2nc(C(=O)NCc3ccc(F)cc3)c(O)c3ncccc23)NC(=O)N1 (single isomer, unassigned; (+)) | – | – | 11 nM | – | 93.8 nM | 93.8 nM |
| CN1C(=O)NC(=O)CC1c1nc(C(=O)NCc2ccc(F)cc2)c(O)c2ncccc12 (racemic) | – | 15.6 nM | 12.5 nM | 15.6 nM | – | – |
| CN1C(=O)CC(c2nc(C(=O)NCc3ccc(F)cc3)c(O)c3ncccc23)N(C)C1=O (single isomer, unassigned; (+)) | 96% | – | 11.3 nM | – | 41.7 nM | 166.7 nM |
| CN1C(=O)CC(c2nc(C(=O)NCc3ccc(F)cc3)c(O)c3ncccc23)N(C)C1=O (single isomer, unassigned; (-)) | 95% | – | 35 nM | – | 20.1 nM | 40.2 nM |
| CN1C(=O)CC(c2nc(C(=O)NCc3ccc(F)cc3)c(O)c3ncccc23)NC1=O (racemic) | – | 31.3 nM | 12.8 nM | 62.5 nM | – | – |
